Measured values taken from ChEMBL document CHEMBL4616588, “High content phenotypic screening identifies serotonin receptor modulators with selective activity upon breast cancer cell cycle and cytokine signaling pathways” (Bioorg Med Chem, 2020).
The source made the active and inactive calls. No cut-off for these calls is given here.

Columns and labels:
T47D [1] = experiment: Induction of morphological changes in human T47D cells at 10 uM incubated for 48 hrs by Hoechst 33342, SYTO14, Phalloidin-594, Wheat germ agglutinin-594, Concavalin-488, MitoTracker DeepRed staining based wide field fluorescent microscopic method; assay type: functional, cell-based
In short: (§1)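 Parental HCC1954 or T47D cells were seeded at 3000 cells/well in 96-well or 1500 cells/well in 384-well optical imaging plates and grown 24 h. Compounds were given for 48 h at up to 10 μM, with 0.1% DMSO and 0.3 μM staurosporine controls. Cells were fixed in 4% paraformaldehyde for 30 min at RT, then Cell Painting stained for 30 min in the dark […]. Imaging used wide-field fluorescence, and nuclei were segmented from the Hoechst channel and counted.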

T47D [2] = experiment: Antiproliferative activity against human T47D cells assessed reduction in cell number at 10 uM incubated for 72 hrs by Alamar blue assay; assay type: functional, cell-based
In short: (§2)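 Parental cells in DMEM with 10% FBS and 2 mM L-glutamine at 37 °C, 5% CO2. Seeded in 96-well plates at a line-optimized density (HCC1954 and T47D, 3000 cells/well) and grown 24 h before treatment. Compounds were incubated 72 h, with 0.1% DMSO (v/v) controls. Alamar Blue was added at 10% v/v for 3 h. Fluorescence was read at ex 540/em 590 nm and normalized to plate DMSO wells.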

HCC1954 [3] = experiment: Induction of morphological changes in human HCC1954 cells at 10 uM incubated for 48 hrs by Hoechst 33342, SYTO14, Phalloidin-594, Wheat germ agglutinin-594, Concavalin-488, MitoTracker DeepRed staining based wide field fluorescent microscopic method; assay type: functional, cell-based; in short: as §1
HCC1954 [4] = experiment: Antiproliferative activity against human HCC1954 cells assessed as reduction in cell number at 10 uM incubated for 72 hrs Alamar blue assay; assay type: functional, cell-based; in short: as §2
T47D [5] = experiment: Induction of morphological changes in human T47D cells assessed as number of nuclei incubated for 48 hrs by Hoechst 33342, SYTO14, Phalloidin-594, Wheat germ agglutinin-594, Concavalin-488, MitoTracker DeepRed staining based wide field fluorescent microscopic method; assay type: functional, cell-based; in short: as §1
T47D [6] = experiment: Antiproliferative activity against human T47D cells assessed as cell viability incubated for 72 hrs Alamar blue assay; assay type: functional, cell-based; in short: as §2
HCC1954 [7] = experiment: Induction of morphological changes in human HCC1954 cells assessed as number of nuclei incubated for 48 hrs by Hoechst 33342, SYTO14, Phalloidin-594, Wheat germ agglutinin-594, Concavalin-488, MitoTracker DeepRed staining based wide field fluorescent microscopic method; assay type: functional, cell-based; conditions: HCC1954, 48 h; in short: as §1
HCC1954 [8] = experiment: Antiproliferative activity against human HCC1954 cells assessed as cell viability incubated for 72 hrs Alamar blue assay; assay type: functional, cell-based; conditions: HCC1954, 72 h; in short: as §2
T47D [9] = experiment: Antiproliferative activity against human T47D cells assessed reduction in cell number at 1 uM incubated for 72 hrs by Alamar blue assay; assay type: functional, cell-based; in short: as §2
HCC1954 [10] = experiment: Antiproliferative activity against human HCC1954 cells assessed as reduction in cell number at 1 uM incubated for 72 hrs Alamar blue assay; assay type: functional, cell-based; in short: as §2
T47D [11] = experiment: Induction of cell cycle arrest in human T47D cells assessed as downregulation in CCND1 RNA incubated for 24 hrs; assay type: functional, cell-based
In short: (§3)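 T47D cells were seeded in 6-well plates for 24 h, then drug-treated for 24 h. RNA was extracted with on-column DNase digestion and checked by A260/A280, and concentrations were normalized. 100 ng RNA was run on the nCounter PanCancer Pathways Panel. Data were normalized per NanoString protocol, and the advanced analysis module calculated differential ratios against DMSO.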

T47D [12] = experiment: Induction of cell cycle arrest in human T47D cells assessed as downregulation in CCNE2 RNA incubated for 24 hrs; assay type: functional, cell-based; in short: as §3
T47D [13] = experiment: Induction of cell cycle arrest in human T47D cells assessed as downregulation in CCNA2 RNA incubated for 24 hrs; assay type: functional, cell-based; in short: as §3
T47D [14] = experiment: Effect on cell cycle pathway in human T47D cells assessed as fold enrichment in cell cycle genes incubated for 24 hrs relative to control; assay type: functional; in short: as §3
T47D [15] = experiment: Effect on cell cycle pathway in human T47D cells assessed as fold enrichment in mitotic genes incubated for 24 hrs relative to control; assay type: functional; in short: as §3
T47D [16] = experiment: Effect on cell cycle pathway in human T47D cells assessed as fold enrichment in G1/S transition genes incubated for 24 hrs relative to control; assay type: functional; in short: as §3
T47D [17] = experiment: Effect on cell cycle pathway in human T47D cells assessed as fold enrichment in cell cycle checkpoint genes incubated for 24 hrs relative to control; assay type: functional; in short: as §3
T47D [18] = experiment: Effect on cell cycle pathway in human T47D cells assessed as fold enrichment in S Phase genes incubated for 24 hrs relative to control; assay type: functional; in short: as §3
T47D [19] = experiment: Effect on TNFR1 pathway in human T47D cells assessed as fold enrichment in TNFR1-induced proapoptotic signaling incubated for 24 hrs relative to control; assay type: functional; in short: as §3
T47D [20] = experiment: Effect on TNFR1 pathway in human T47D cells assessed as fold enrichment in AP1 family of transcription factors incubated for 24 hrs relative to control; assay type: functional; in short: as §3
T47D [21] = experiment: Effect on TNFR1 pathway in human T47D cells assessed as fold enrichment in MAPK targets/nuclear events mediated by MAP kinases incubated for 24 hrs relative to control; assay type: functional; in short: as §3
T47D [22] = experiment: Effect on TNFR1 pathway in human T47D cells assessed as fold enrichment in RAF-independent MAPK1/3 activation genes incubated for 24 hrs relative to control; assay type: functional; in short: as §3
T47D [23] = experiment: Effect on TNFR1 pathway in human T47D cells assessed as fold enrichment in MAP kinase activation genes incubated for 24 hrs relative to control; assay type: functional; in short: as §3

EC50 (T47D [5]) [µM]	EC50 (T47D [6]) [µM]	EC50 (HCC1954 [7]) [µM]	EC50 (HCC1954 [8]) [µM]	SMILES	Activity (T47D [1])	Activity (T47D [2])	Activity (HCC1954 [3])	Activity (HCC1954 [4])	Activity (T47D [9])	Activity (HCC1954 [10])	further results
7.7	> 10	> 10	> 10	CNCCCC1c2ccccc2C=Cc2ccccc21 [PROTRIPTYLINE]	Active	Active	inactive	inactive	inactive	inactive	
5.4	8.6	> 10	> 10	CN(C)CCCN1c2ccccc2Sc2ccc(C(F)(F)F)cc21 [TRIFLUPROMAZINE]	Active	Active	inactive	inactive	inactive	inactive	Activity (T47D [11]): Active; Activity (T47D [12]): Active; Activity (T47D [13]): Active; fold change (FC) (T47D [14]): 7.33; fold change (FC) (T47D [15]): 7.55; fold change (FC) (T47D [16]): 11.45; fold change (FC) (T47D [17]): 11.45; fold change (FC) (T47D [18]): 10.15; fold change (FC) (T47D [19]): 17.4; fold change (FC) (T47D [20]): 14.91; fold change (FC) (T47D [21]): 1.015; fold change (FC) (T47D [22]): 6.96; fold change (FC) (T47D [23]): 6.02
